According to ChEMBL document CHEMBL3244172, “Easily hydrolyzable, water-soluble derivatives of (+/-)-alpha-5-[1-(indol-3-yl)ethyl]-2-methylamino-delta2-thiazoline-4-one, a novel antiviral compound” (J Med Chem, 1979):
The source made the active and inactive calls. The rule behind the calls is not given here.

Legend:
[1] = Solubility in water; type: physicochemical; details: buffer
[2] = Stability in unbuffered aqueous solutions at pH >6 assessed as compound hydrolysis; type: physicochemical; details: unbuffered aqueous solution
[3] = Stability in unbuffered aqueous solutions at pH >6 assessed as compound decarboxylation; type: physicochemical
[4] = Stability in aqueous solutions at neutral pH; type: physicochemical; details: buffer
Influenza A virus [5] = assay: Antiviral activity against Influenza A virus Port Chalmers/1/73 (H3N2) infected in MDCK cells at 1 mg/ml by agar diffusion method; type: functional; details: read-out: DIZ
Method in brief: (§1)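 Agar diffusion: compounds were diluted to 1 mg/mL in Eagle's MEM from stocks of 10 mg/mL in water or 100 mg/mL in DMSO. 0.02 mL went into 6 mm wells cut in the agar overlay above infected monolayers (influenza in MDCK, Coxsackie B1 in HeLa). Read-out was the diameter (mm) of the plaque-free inhibition zone around each well.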

Influenza A virus [6] = assay: Antiviral activity against Influenza A virus Port Chalmers/1/73 (H3N2) infected in MDCK cells assessed as plaque reduction after 3 days by agar diffusion method; type: functional
Method in brief: (§2)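 Plaque reduction: varying compound concentrations were put in the agar overlay above infected monolayers. Coxsackie B1/HeLa was incubated 42 h at 37 °C; influenza/MDCK 3 days at 33 °C. PDD50 is the lowest concentration giving ≥50% fewer plaques than untreated controls.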

Coxsackievirus B1 [7] = assay: Antiviral activity against Coxsackievirus B1 infected in human HeLa cells at 1 mg/ml by agar diffusion method; type: functional; details: Enterovirus B; read-out: DIZ; method in brief: as §1
Coxsackievirus B1 [8] = assay: Antiviral activity against Coxsackievirus B1 infected in human HeLa cells assessed as plaque reduction after 42 hrs by agar diffusion method; type: functional; method in brief: as §2
[9] = Cytotoxicity against MDCK cells infected with Influenza A virus Port Chalmers/1/73 (H3N2) after 3 days by carbol fuchsin staining-based assay; type: cell-based, Canis lupus familiaris; details: dog
Method in brief: (§3)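 MDCK monolayers infected with influenza had compound in the agar overlay and were incubated 3 days at 33 °C. Monolayers were stained with carbol fuchsin or neutral red. MCC is the lowest concentration causing morphological cell abnormalities.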

[10] = Cytotoxicity against human HeLa cells infected with Coxsackievirus B1 after 42 hrs by carbol fuchsin staining-based assay; type: cell-based
Method in brief: (§4)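 HeLa monolayers infected with Coxsackie B1 under an agar overlay holding varying compound concentrations, incubated 37 °C, 42 h. Monolayers stained with carbol fuchsin or neutral red. MCC is the lowest concentration causing morphological abnormalities.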

Influenza A virus [11] = assay: Antiviral activity against Influenza A virus Port Chalmers/1/73 (H3N2) infected in MDCK cells assessed as plaque reduction up to 100 ug/ml after 3 days by agar diffusion method; type: functional, organism-based; method in brief: as §2
Coxsackievirus B1 [12] = assay: Antiviral activity against Coxsackievirus B1 infected in human HeLa cells assessed as plaque reduction up to 100 ug/ml after 42 hrs by agar diffusion method; type: functional, organism-based
Method in brief: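 Compound mixed at varying concentrations into the agar overlay above Coxsackie B1-infected HeLa monolayers. Incubated 37 °C for 42 h. PDD50 is the lowest concentration giving ≥50% fewer plaques than untreated controls.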

MDCK = assay: Cytotoxicity against MDCK cells infected with Influenza A virus Port Chalmers/1/73 (H3N2) up to 100 ug/ml after 3 days by carbol fuchsin staining-based assay; type: cell-based, Canis lupus familiaris; details: dog, 72 h; method in brief: as §3
HeLa = assay: Cytotoxicity against human HeLa cells infected with Coxsackievirus B1 up to 100 ug/ml after 42 hrs by carbol fuchsin staining-based assay; type: cell-based; method in brief: as §4

## CNC1=NC(=O)C(C(C)c2cn(C(=O)OCC(C)(C)N3CCOCC3)c3ccccc23)S1.Cl (racemic)
[1]
  solubility: soluble
[2]
  Stability: Unstable
[3]
  Stability: Unstable

## CNC1=NC(=O)C(C(C)c2cn(C(=O)c3ccccc3C(=O)[O-])c3ccccc23)S1.[Na+] (racemic)
[1]
  solubility: soluble
[4]
  Stability: Stable

## CNC1=NC(=O)C(C(C)c2cn(C(=O)CCCC(=O)O)c3ccccc23)S1 (racemic)
Influenza A virus [5]
  zone of inhibition at 1000 µg/mL: 24 mm
Influenza A virus [6]
  PDD50: 5 µg/mL
Coxsackievirus B1 [7]
  zone of inhibition at 1000 µg/mL: 20 mm
Coxsackievirus B1 [8]
  PDD50: 10 µg/mL
[9]
  MCC at 72 h: 100 µg/mL
[10]
  MCC at 42 h: > 100 µg/mL

## CNC1=NC(=O)C(C(C)c2cn(C(=O)OC(C)CN(C)C)c3ccccc23)S1.Cl (racemic)
[1]
  solubility: soluble
[2]
  Stability: Unstable
[3]
  Stability: Unstable

## CNC1=NC(=O)C(C(C)c2cn(C(=O)OCC(C)(C)[N+](C)(C)C)c3ccccc23)S1.[I-] (racemic)
Influenza A virus [11]
  Activity: inactive
Coxsackievirus B1 [12]
  Activity: inactive
MDCK
  Activity: Non-toxic
HeLa
  Activity: Non-toxic

## CNC1=NC(=O)C(C(C)c2cn(C(=O)c3ccccc3C(=O)O)c3ccccc23)S1 (racemic)
MDCK
  Activity: Non-toxic
HeLa
  Activity: Non-toxic

## CNC1=NC(=O)C(C(C)c2cn(C(=O)OC(C)(C)CN(C)C)c3ccccc23)S1.Cl (racemic)
[1]
  solubility: soluble
[2]
  Stability: Unstable
[3]
  Stability: Unstable

## CNC1=NC(=O)C(C(C)c2cn(C(C)=O)c3ccccc23)S1 (racemic)
Influenza A virus [11]
  Activity: inactive
Coxsackievirus B1 [12]
  Activity: inactive
MDCK
  Activity: Non-toxic
HeLa
  Activity: Non-toxic

## CNC1=NC(=O)C(C(C)c2cn(C(=O)OCC(C)(C)N(C)C)c3ccccc23)S1 (racemic)
Influenza A virus [5]
  zone of inhibition at 1000 µg/mL: 30 mm
Influenza A virus [6]
  PDD50: 0.3 µg/mL
Coxsackievirus B1 [7]
  zone of inhibition at 1000 µg/mL: 35 mm
Coxsackievirus B1 [8]
  PDD50: 20 µg/mL
[9]
  MCC at 72 h: 3 µg/mL
[10]
  MCC at 42 h: 100 µg/mL

## CNC1=NC(=O)C(C(C)c2cn(C(=O)OCC(C)(C)N3CCOCC3)c3ccccc23)S1 (racemic)
Influenza A virus [5]
  zone of inhibition at 1000 µg/mL: 26 mm
Influenza A virus [6]
  PDD50: 2 µg/mL
Coxsackievirus B1 [7]
  zone of inhibition at 1000 µg/mL: 24 mm
Coxsackievirus B1 [8]
  PDD50: 5 µg/mL
[9]
  MCC at 72 h: 30 µg/mL
[10]
  MCC at 42 h: 100 µg/mL

## CNC1=NC(=O)C(C(C)c2c[nH]c3ccccc23)S1 (racemic)
Influenza A virus [5]
  zone of inhibition at 1000 µg/mL: 30 mm
Influenza A virus [6]
  PDD50: 0.5 µg/mL
Coxsackievirus B1 [7]
  zone of inhibition at 1000 µg/mL: 29 mm
Coxsackievirus B1 [8]
  PDD50: 5 µg/mL
[9]
  MCC at 72 h: 3 µg/mL
[10]
  MCC at 42 h: 30 µg/mL
